In ChEMBL document CHEMBL1132480, “Synthesis, acid-base behavior, and binding properties of 6-modified myo-inositol 1,4,5-tris(phosphate)s” (J Med Chem, 1999):

Experiments:
[1] = Equilibrium constant (K3) of the compound.; format: ADME
Outline: (§1)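 Stepwise macroscopic protonation constants measured over pH 2.5–10, where each phosphate has one titratable proton. Observed NMR chemical shifts were treated as weighted averages of the shifts of the protonated and deprotonated species.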

[2] = Equilibrium constant (K1) of the compound.; format: ADME; outline: as §1
[3] = Equilibrium constant (K2) of the compound.; format: ADME; outline: as §1
[4] = biological target: Inositol 1,4,5-trisphosphate-gated calcium channel ITPR3 (Bos taurus, UniProt Q8WN95); experiment: Binding affinity against Inositol 1,4,5-trisphosphate receptor on bovine adrenal cortex microsomes.
Inositol 1,4,5-trisphosphate-gated calcium channel ITPR3, sequence (Q8WN95 whole entry): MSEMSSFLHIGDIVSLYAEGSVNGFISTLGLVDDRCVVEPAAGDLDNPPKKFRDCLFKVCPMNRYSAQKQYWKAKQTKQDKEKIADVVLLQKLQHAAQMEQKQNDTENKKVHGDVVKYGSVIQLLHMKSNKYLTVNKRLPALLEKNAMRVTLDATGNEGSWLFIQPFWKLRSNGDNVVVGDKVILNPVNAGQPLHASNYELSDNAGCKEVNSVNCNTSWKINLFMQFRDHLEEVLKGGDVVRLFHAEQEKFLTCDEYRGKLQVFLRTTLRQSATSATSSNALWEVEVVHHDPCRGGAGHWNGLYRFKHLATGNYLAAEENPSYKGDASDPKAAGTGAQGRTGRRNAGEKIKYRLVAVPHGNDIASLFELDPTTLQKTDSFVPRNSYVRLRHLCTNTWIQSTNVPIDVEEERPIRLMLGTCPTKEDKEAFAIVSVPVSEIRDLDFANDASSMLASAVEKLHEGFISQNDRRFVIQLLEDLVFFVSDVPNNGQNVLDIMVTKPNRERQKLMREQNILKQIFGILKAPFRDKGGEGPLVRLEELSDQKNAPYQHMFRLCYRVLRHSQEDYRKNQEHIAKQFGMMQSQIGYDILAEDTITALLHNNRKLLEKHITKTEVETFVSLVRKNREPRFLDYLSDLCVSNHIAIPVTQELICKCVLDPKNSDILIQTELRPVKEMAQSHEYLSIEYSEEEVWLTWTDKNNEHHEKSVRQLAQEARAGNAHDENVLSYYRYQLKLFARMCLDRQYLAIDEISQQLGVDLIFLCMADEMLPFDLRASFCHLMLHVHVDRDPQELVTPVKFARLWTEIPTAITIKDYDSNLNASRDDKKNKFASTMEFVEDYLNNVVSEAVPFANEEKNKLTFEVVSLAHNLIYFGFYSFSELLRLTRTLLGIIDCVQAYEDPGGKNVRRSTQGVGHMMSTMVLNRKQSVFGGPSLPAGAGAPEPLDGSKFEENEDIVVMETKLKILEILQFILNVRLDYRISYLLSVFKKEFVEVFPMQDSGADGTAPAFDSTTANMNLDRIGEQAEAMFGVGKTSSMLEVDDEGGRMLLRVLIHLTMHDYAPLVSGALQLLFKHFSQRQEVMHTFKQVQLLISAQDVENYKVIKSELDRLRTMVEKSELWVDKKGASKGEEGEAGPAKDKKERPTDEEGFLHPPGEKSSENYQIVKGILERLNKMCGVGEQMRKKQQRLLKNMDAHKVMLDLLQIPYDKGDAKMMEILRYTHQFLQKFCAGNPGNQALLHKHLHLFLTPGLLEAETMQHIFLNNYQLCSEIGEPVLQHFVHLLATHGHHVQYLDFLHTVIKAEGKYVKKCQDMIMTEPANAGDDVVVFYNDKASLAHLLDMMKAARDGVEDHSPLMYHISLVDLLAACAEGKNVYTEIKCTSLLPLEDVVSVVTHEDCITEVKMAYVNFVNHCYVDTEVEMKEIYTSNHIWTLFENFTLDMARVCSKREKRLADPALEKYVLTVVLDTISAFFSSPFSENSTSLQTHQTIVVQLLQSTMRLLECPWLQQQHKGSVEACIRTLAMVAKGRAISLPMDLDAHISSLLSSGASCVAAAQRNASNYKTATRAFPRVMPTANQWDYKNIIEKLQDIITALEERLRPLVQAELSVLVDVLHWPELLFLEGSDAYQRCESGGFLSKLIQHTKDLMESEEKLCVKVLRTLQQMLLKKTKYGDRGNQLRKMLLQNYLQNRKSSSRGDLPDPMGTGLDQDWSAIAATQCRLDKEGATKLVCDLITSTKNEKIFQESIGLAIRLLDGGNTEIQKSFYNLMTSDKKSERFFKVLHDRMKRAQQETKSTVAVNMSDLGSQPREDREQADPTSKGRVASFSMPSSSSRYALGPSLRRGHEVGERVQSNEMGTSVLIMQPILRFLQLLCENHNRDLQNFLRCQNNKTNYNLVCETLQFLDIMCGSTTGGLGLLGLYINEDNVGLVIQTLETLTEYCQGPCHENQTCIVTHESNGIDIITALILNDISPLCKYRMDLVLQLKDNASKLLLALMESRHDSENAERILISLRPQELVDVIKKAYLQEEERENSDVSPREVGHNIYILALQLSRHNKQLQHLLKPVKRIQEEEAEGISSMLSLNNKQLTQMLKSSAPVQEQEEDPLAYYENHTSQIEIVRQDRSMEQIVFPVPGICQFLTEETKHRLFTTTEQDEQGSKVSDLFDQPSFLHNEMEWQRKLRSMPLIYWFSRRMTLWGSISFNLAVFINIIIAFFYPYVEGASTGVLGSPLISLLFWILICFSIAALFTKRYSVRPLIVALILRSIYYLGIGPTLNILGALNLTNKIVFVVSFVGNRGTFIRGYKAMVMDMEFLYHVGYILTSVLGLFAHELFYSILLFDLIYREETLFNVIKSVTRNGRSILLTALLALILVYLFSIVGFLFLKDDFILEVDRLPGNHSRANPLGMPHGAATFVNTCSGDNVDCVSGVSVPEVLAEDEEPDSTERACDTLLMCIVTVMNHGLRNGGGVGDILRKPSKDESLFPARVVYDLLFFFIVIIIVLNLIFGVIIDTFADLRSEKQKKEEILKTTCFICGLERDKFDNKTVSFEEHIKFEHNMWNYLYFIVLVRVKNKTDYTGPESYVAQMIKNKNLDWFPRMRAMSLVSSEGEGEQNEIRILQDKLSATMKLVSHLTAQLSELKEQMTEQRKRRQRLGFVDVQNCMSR

[5] = Equilibrium constant (K4) of the compound.; format: ADME; outline: as §1

Structure (SMILES)	Log K3 [1]	Log K1 [2]	Log K2 [3]	IC50 [4] [nM]	Log K4 [5]
O=P(O)(O)O[C@@H]1[C@H](O)[C@H](O)[C@@H](OP(=O)(O)O)[C@H](OP(=O)(O)O)[C@@H]1O	5.4	8.01	6.39	–	–
O=P(O)(O)O[C@@H]1[C@@H](O)[C@@H](O)[C@@H](OP(=O)(O)O)C[C@H]1OP(=O)(O)O	5.53	8.3	6.65	1000	–
O=P(O)(O)O[C@@H]1[C@H](O)[C@H](O)[C@@H](OP(=O)(O)O)[C@H](OP(=O)(O)O)[C@H]1O [INS(1,4,5)P3]	5.31	7.85	6.4	–	–
N[C@@H]1[C@@H](OP(=O)(O)O)[C@H](OP(=O)(O)O)[C@@H](O)[C@@H](O)[C@H]1OP(=O)(O)O	5.58	10.69	7.35	5000	4.62
O=P(O)(O)O[C@@H]1CC[C@@H](OP(=O)(O)O)[C@H](OP(=O)(O)O)C1	–	–	–	3900	–
O=P(O)(O)O[C@@H]1[C@H](O)[C@H](O)[C@@H](OP(=O)(O)O)[C@H](OP(=O)(O)O)[C@H]1F	5.56	8.76	6.64	2000	–
